# Source: ChEMBL document CHEMBL3286203, “Reactive oxygen species (ROS) inducible DNA cross-linking agents and their effect on cancer cells and normal lymphocytes” (J Med Chem, 2014)
# Calls of active or inactive are those of the source. No cut-off for these calls is given here.
# Experiments:
# [1] = test system: SR; assay: Cytotoxicity against human SR cells after 48 hrs by SRB assay; format: functional
# Method in brief: (§1)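 GI50 from the NCI-60 DTP human tumour line screen. Lines grown in RPMI 1640 with 5% fetal bovine serum and 2 mM L-glutamine, plated at 5000–40 000 cells/well according to doubling time. Incubated 48 h at 37 °C, 5% CO2.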
# [2] = test system: SK-MEL-28; assay: Cytotoxicity against human SK-MEL-28 cells after 48 hrs by SRB assay; format: functional; conditions: SK-MEL-28, 48 h
# Method in brief: (§2)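 GI50 from the NCI Developmental Therapeutics Program in vitro human tumor cell screen. Cell lines were maintained in RPMI 1640 with 5% fetal bovine serum and 2 mM L-glutamine. They were seeded at 5000–40 000 cells/well, depending on each line's doubling time, then exposed to drug for 48 h at 37 °C, 5% CO2.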
# [3] = Induction of [32P]-labeled 49-mer oligonucleotide duplex DNA 12 interstrand cross-linking (unknown origin) at purine nucleotide site using compound radiolabeled at 5' of 12b at 90 deg C after 30 mins by PAGE in presence of piperidine
# [4] = test system: DU-145; assay: Cytotoxicity against human DU145 cells after 48 hrs by SRB assay; format: functional; conditions: DU-145, 48 h
# Method in brief: (§3)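 GI50 was determined in the NCI Developmental Therapeutics Program in vitro 60-line cancer screen. Tumour lines were maintained in RPMI 1640 containing 5% FBS and 2 mM L-glutamine. Cells were inoculated at 5000–40 000 cells/well according to each line's doubling time before drug exposure.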
# [5] = Cytotoxicity against human UO31 cells after 48 hrs by SRB assay; format: functional; conditions: UO-31, 48 h; method in brief: as §1
# [6] = test system: BT-549; assay: Cytotoxicity against human BT549 cells after 48 hrs by SRB assay; format: functional; conditions: BT-549, 48 h; method in brief: as §3
# [7] = test system: HCT-116; assay: Cytotoxicity against human HCT116 cells after 48 hrs by SRB assay; format: functional; conditions: HCT-116, 48 h; method in brief: as §3
# [8] = Cytotoxicity against human Hs578T cells after 48 hrs by SRB assay; format: functional; conditions: Hs-578T; method in brief: as §3
# [9] = Cytotoxicity against human UACC257 cells after 48 hrs by SRB assay; format: functional; conditions: UACC-257, 48 h; method in brief: as §1
# [10] = Cytotoxicity against human NCI-ADR-RES cells after 48 hrs by SRB assay; format: functional; method in brief: as §2
# [11] = test system: IGROV-1; assay: Cytotoxicity against human IGROV1 cells after 48 hrs by SRB assay; format: functional; conditions: IGROV-1, 48 h; method in brief: as §3
# [12] = Induction of [32P]-labeled 49-mer oligonucleotide duplex DNA 12 interstrand cross-linking (unknown origin) at purine nucleotide site using compound radiolabeled at 3' of 12a at 90 deg C after 30 mins by PAGE in presence of piperidine
# [13] = test system: MDA-MB-435; assay: Cytotoxicity against human MDA-MB-435 cells after 48 hrs by SRB assay; format: functional; conditions: MDA-MB-435, 48 h; method in brief: as §2
# [14] = Cytotoxicity against human EKVX cells after 48 hrs by SRB assay; format: functional; method in brief: as §3
# [15] = test system: HT-29; assay: Cytotoxicity against human HT-29 cells after 48 hrs by SRB assay; format: functional; conditions: HT-29, 48 h; method in brief: as §3
# [16] = test system: ACHN; assay: Cytotoxicity against human ACHN cells after 48 hrs by SRB assay; format: functional; method in brief: as §3
# [17] = Cytotoxicity against human UACC62 cells after 48 hrs by SRB assay; format: functional; conditions: UACC-62, 48 h; method in brief: as §1
# [18] = test system: RPMI-8226; assay: Cytotoxicity against human RPMI8226 cells after 48 hrs by SRB assay; format: functional; conditions: RPMI-8226, 48 h; method in brief: as §2
# [19] = test system: U-251; assay: Cytotoxicity against human U251 cells after 48 hrs by SRB assay; format: functional; conditions: U-251, 48 h; method in brief: as §1
# [20] = test system: SW-620; assay: Cytotoxicity against human SW620 cells after 48 hrs by SRB assay; format: functional; conditions: SW-620, 48 h; method in brief: as §1
# [21] = test system: PC-3; assay: Cytotoxicity against human PC3 cells after 48 hrs by SRB assay; format: functional; conditions: PC-3, 48 h; method in brief: as §2
# [22] = test system: COLO 205; assay: Cytotoxicity against human COLO205 cells after 48 hrs by SRB assay; format: functional; conditions: COLO 205, 48 h; method in brief: as §3
# [23] = Cytotoxicity against human HCT15 cells after 48 hrs by SRB assay; format: functional; conditions: HCT-15, 48 h; method in brief: as §3
# [24] = test system: HOP-62; assay: Cytotoxicity against human HOP62 cells after 48 hrs by SRB assay; format: functional; conditions: HOP-62, 48 h; method in brief: as §3
# [25] = test system: NCI-H522; assay: Cytotoxicity against human NCI-H522 cells after 48 hrs by SRB assay; format: functional; conditions: NCI-H522, 48 h; method in brief: as §2
# [26] = test system: TK-10; assay: Cytotoxicity against human TK10 cells after 48 hrs by SRB assay; format: functional; conditions: TK-10, 48 h; method in brief: as §1
# [27] = test system: K562; assay: Cytotoxicity against human K562 cells after 48 hrs by SRB assay; format: functional; conditions: K562, 48 h; method in brief: as §3
# [28] = test system: A549; assay: Cytotoxicity against human A549 cells after 48 hrs by SRB assay; format: functional; conditions: A549, 48 h; method in brief: as §3
# [29] = test system: LOX IMVI; assay: Cytotoxicity against human LOXIMVI cells after 48 hrs by SRB assay; format: functional; method in brief: as §3
# [30] = Cytotoxicity against human OVCAR3 cells after 48 hrs by SRB assay; format: functional; conditions: OVCAR-3, 48 h; method in brief: as §2
# [31] = test system: HOP-92; assay: Cytotoxicity against human HOP92 cells after 48 hrs by SRB assay; format: functional; conditions: HOP-92, 48 h; method in brief: as §3
# [32] = test system: SF-295; assay: Cytotoxicity against human SF295 cells after 48 hrs by SRB assay; format: functional; conditions: SF-295, 48 h; method in brief: as §2
# [33] = test system: HCC 2998; assay: Cytotoxicity against human HCC2998 cells after 48 hrs by SRB assay; format: functional; conditions: HCC 2998, 48 h; method in brief: as §3
# [34] = test system: NCI-H322M; assay: Cytotoxicity against human NCI-H322M cells after 48 hrs by SRB assay; format: functional; method in brief: as §2
# [35] = test system: M14; assay: Cytotoxicity against human M14 cells after 48 hrs by SRB assay; format: functional; conditions: M14, 48 h; method in brief: as §3
# [36] = Cytotoxicity against human OVCAR4 cells after 48 hrs by SRB assay; format: functional; conditions: OVCAR-4, 48 h; method in brief: as §2
# [37] = Cytotoxicity against human OVCAR5 cells after 48 hrs by SRB assay; format: functional; conditions: OVCAR-5, 48 h; method in brief: as §2
# [38] = test system: HL-60(TB); assay: Cytotoxicity against human HL-60(TB) cells after 48 hrs by SRB assay; format: functional; conditions: HL-60, 48 h; method in brief: as §3
# [39] = Cytotoxicity against human OVCAR8 cells after 48 hrs by SRB assay; format: functional; conditions: OVCAR-8, 48 h; method in brief: as §2
# [40] = test system: SK-MEL-2; assay: Cytotoxicity against human SK-MEL-2 cells after 48 hrs by SRB assay; format: functional; conditions: SK-MEL-2, 48 h; method in brief: as §2
# [41] = Induction of [32P]-labeled 49-mer oligonucleotide duplex DNA 12 interstrand cross-linking (unknown origin) at purine nucleotide site using compound radiolabeled at 3' of 12a in phosphate buffer at pH 7 at 90 degC after 30 mins by PAGE
# [42] = test system: RXF 393; assay: Cytotoxicity against human RXF393 cells after 48 hrs by SRB assay; format: functional; conditions: RXF 393, 48 h; method in brief: as §2
# [43] = test system: NCI-H226; assay: Cytotoxicity against human NCI-H226 cells after 48 hrs by SRB assay; format: functional; conditions: NCI-H226, 48 h; method in brief: as §2
# [44] = test system: MCF7; assay: Cytotoxicity against human MCF7 cells after 48 hrs by SRB assay; format: functional; conditions: MCF7, 48 h; method in brief: as §3
# [45] = test system: NCI-H460; assay: Cytotoxicity against human NCI-H460 cells after 48 hrs by SRB assay; format: functional; conditions: NCI-H460, 48 h; method in brief: as §2
smiles,measurement,setting,value
CC1(C)OB(c2ccc(N(CCCl)CCBr)cc2)OC1(C)C,GI50,[1],660 nM
same,GI50,[2],20.6 µM
same,Activity,[3],Active
same,GI50,[4],6.69 µM
same,GI50,[5],6.51 µM
same,GI50,[6],12.1 µM
same,GI50,[7],13.9 µM
same,GI50,[8],27.4 µM
same,GI50,[9],13.4 µM
same,GI50,[10],6.69 µM
same,GI50,[11],19.1 µM
same,Activity,[12],Active
same,GI50,[13],16.5 µM
same,GI50,[14],22.5 µM
same,GI50,[15],18.8 µM
same,GI50,[16],3.4 µM
same,GI50,[17],9.38 µM
same,GI50,[18],19.4 µM
same,GI50,[19],5.07 µM
same,GI50,[20],13.9 µM
same,GI50,[21],17.7 µM
same,GI50,[22],11.4 µM
same,GI50,[23],17.1 µM
same,GI50,[24],10.9 µM
same,GI50,[25],11.7 µM
same,GI50,[26],22.6 µM
same,GI50,[27],22.6 µM
same,GI50,[28],4.88 µM
same,GI50,[29],6.6 µM
same,GI50,[30],15 µM
same,GI50,[31],12.8 µM
same,GI50,[32],2640 nM
same,GI50,[33],24 µM
same,GI50,[34],32.5 µM
same,GI50,[35],7.86 µM
same,GI50,[36],14.4 µM
same,GI50,[37],25.9 µM
same,GI50,[38],5.11 µM
same,GI50,[39],11.9 µM
same,GI50,[40],20.8 µM
same,Activity,[41],Active
same,GI50,[42],10.4 µM
same,GI50,[43],11.9 µM
same,GI50,[44],5.03 µM
same,GI50,[45],420 nM
CC1(C)OB(c2ccc(N(CCCl)CCCl)cc2)OC1(C)C,GI50,[1],630 nM
same,GI50,[2],21 µM
same,Activity,[3],Active
same,GI50,[4],4.25 µM
same,GI50,[5],5.78 µM
same,GI50,[6],10.5 µM
same,GI50,[7],11.6 µM
same,GI50,[8],26.2 µM
same,GI50,[9],11.6 µM
same,GI50,[10],5.33 µM
same,GI50,[11],15.6 µM
same,Activity,[12],Active
same,GI50,[13],14.2 µM
same,GI50,[14],18.6 µM
same,GI50,[15],13.8 µM
same,GI50,[16],3.64 µM
same,GI50,[17],6.12 µM
same,GI50,[18],10.9 µM
same,GI50,[19],3.75 µM
same,GI50,[20],11.3 µM
same,GI50,[21],14.3 µM
same,GI50,[22],11.6 µM
same,GI50,[23],13.2 µM
same,GI50,[24],10.9 µM
same,GI50,[25],6.59 µM
same,GI50,[26],16.7 µM
same,GI50,[27],17.2 µM
same,GI50,[28],2.69 µM
same,GI50,[29],5.17 µM
same,GI50,[30],14.6 µM
same,GI50,[31],9.24 µM
same,GI50,[32],2110 nM
same,GI50,[33],14.9 µM
same,GI50,[34],14.7 µM
same,GI50,[35],5.1 µM
same,GI50,[36],17.4 µM
same,GI50,[37],21.6 µM
same,GI50,[38],4.66 µM
same,GI50,[39],7.83 µM
same,GI50,[40],22.1 µM
same,Activity,[41],Active
same,GI50,[42],10.3 µM
same,GI50,[43],12.9 µM
same,GI50,[44],4.12 µM
same,GI50,[45],330 nM
